Where “and” joins values, the source holds several entries; their conditions need not be identical. Equal entries are not always repeated.
Test system: HEK-293T
Assay: Multiplex assay against HEK293T
Assay type: toxicity, cell-based
Details: human, number of replicates 2
Method in brief: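 Per cents of healthy-nucleus cells form the tubulin, mitochondrial-mass and membrane-permeability phenotype values. Live cells were stained at seeding with Hoechst33342, BioTracker Green Microtubule Cytoskeleton Dye, MitoTracker Red and Annexin V Alexa Fluor 680. After compound addition they were imaged on a CQ1 microscope at 37°C and 5% CO2, and CellPathfinder machine-learning gating split them into Hoechst high-intensity objects or normal cells, normal cells into healthy, pyknosed or fragmented nuclei, and pyknosed cells into mitotic or apoptotic.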

[1] = 12 h, 1 µM, compound concentration 1 uM
[2] = 12 h, 10 µM, compound concentration 10 uM
[3] = 24 h, 1 µM, compound concentration 1 uM
[4] = 24 h, 10 µM, compound concentration 10 uM
[5] = 48 h, 1 µM, compound concentration 1 uM
[6] = 48 h, 10 µM, compound concentration 10 uM

For CN1CCc2cc(Nc3ncc(C(F)(F)F)c(NCc4cc[nH]n4)n3)ccc2C1, the “Population Apoptotic (%)” value [1] was 85% and 72%, the “Population Fragmented Nuclei (%)” value [1] was 4% and 3% and the “Population Healthy Nuclei (%)” value [1] was 77% and 78%. For the same compound, the “Population Hoechst High Intensity Objects (%)” value [1] was 14% and 11%, the “Population Membrane Permeable-Phenotype (%)” value [1] was 1% and the “Population Mitochondria Different-Phenotype (%)” value [1] was 41% and 47%. For the same compound, the “Population Mitotic Cells (%)” value [1] was 14% and 27%, the “Population Normal (%)” value [1] was 85% and 88% and the “Population Pyknosed Nuclei (%)” value [1] was 17%. The “Population Tubulin-Different-Phenotype (%)” value [1] was 35% and 44%, the “Total Cell Count” value [1] was 280 and 291 and the “Population Apoptotic (%)” value [2] was 64% and 85%. The “Population Fragmented Nuclei (%)” value [2] was 5%, the “Population Healthy Nuclei (%)” value [2] was 89% and the “Population Hoechst High Intensity Objects (%)” value [2] was 10% and 13%. For the same compound, the “Population Membrane Permeable-Phenotype (%)” value [2] was 0%, the “Population Mitochondria Different-Phenotype (%)” value [2] was 38% and 43% and the “Population Mitotic Cells (%)” value [2] was 35% and 14%. For the same compound, the “Population Normal (%)” value [2] was 89% and 86%, the “Population Pyknosed Nuclei (%)” value [2] was 5% and the “Population Tubulin-Different-Phenotype (%)” value [2] was 66% and 70%. The “Total Cell Count” value [2] was 377 and 312, the “Population Apoptotic (%)” value [3] was 83% and 72% and the “Population Fragmented Nuclei (%)” value [3] was 4% and 5%. The “Population Healthy Nuclei (%)” value [3] was 81% and 73%, the “Population Hoechst High Intensity Objects (%)” value [3] was 20% and 13% and the “Population Membrane Permeable-Phenotype (%)” value [3] was 0%. For the same compound, the “Population Mitochondria Different-Phenotype (%)” value [3] was 37% and 43%, the “Population Mitotic Cells (%)” value [3] was 16% and 27% and the “Population Normal (%)” value [3] was 79% and 86%. The “Population Pyknosed Nuclei (%)” value [3] was 14% and 20%, the “Population Tubulin-Different-Phenotype (%)” value [3] was 38% and 42% and the “Total Cell Count” value [3] was 267 and 261. The “Population Apoptotic (%)” value [4] was 63% and 80%, the “Population Fragmented Nuclei (%)” value [4] was 5% and 4% and the “Population Healthy Nuclei (%)” value [4] was 87%. The “Population Hoechst High Intensity Objects (%)” value [4] was 11% and 13%, the “Population Membrane Permeable-Phenotype (%)” value [4] was 1% and 0% and the “Population Mitochondria Different-Phenotype (%)” value [4] was 58% and 60%. The “Population Mitotic Cells (%)” value [4] was 36% and 20%, the “Population Normal (%)” value [4] was 88% and 86% and the “Population Pyknosed Nuclei (%)” value [4] was 7% and 8%. The “Population Tubulin-Different-Phenotype (%)” value [4] was 73% and 71%, the “Total Cell Count” value [4] was 315 and 284 and the “Population Apoptotic (%)” value [5] was 80% and 72%. The “Population Fragmented Nuclei (%)” value [5] was 7% and 5%, the “Population Healthy Nuclei (%)” value [5] was 79% and the “Population Hoechst High Intensity Objects (%)” value [5] was 16% and 14%. For the same compound, the “Population Membrane Permeable-Phenotype (%)” value [5] was 1%, the “Population Mitochondria Different-Phenotype (%)” value [5] was 40% and 36% and the “Population Mitotic Cells (%)” value [5] was 19% and 27%. For the same compound, the “Population Normal (%)” value [5] was 83% and 85%, the “Population Pyknosed Nuclei (%)” value [5] was 13% and 15% and the “Population Tubulin-Different-Phenotype (%)” value [5] was 36%. For the same compound, the “Total Cell Count” value [5] was 285 and 307, the “Population Apoptotic (%)” value [6] was 46% and 75% and the “Population Fragmented Nuclei (%)” value [6] was 3% and 4%. The “Population Healthy Nuclei (%)” value [6] was 84% and 82%, the “Population Hoechst High Intensity Objects (%)” value [6] was 14% and 18% and the “Population Membrane Permeable-Phenotype (%)” value [6] was 0% and 1%. The “Population Mitochondria Different-Phenotype (%)” value [6] was 65% and 67%, the “Population Mitotic Cells (%)” value [6] was 53% and 25% and the “Population Normal (%)” value [6] was 85% and 81%. For the same compound, the “Population Pyknosed Nuclei (%)” value [6] was 11% and 12%, the “Population Tubulin-Different-Phenotype (%)” value [6] was 71% and 72% and the “Total Cell Count” value [6] was 303 and 280.
